Most compounds without a hit are left out; they make up all but 4.1% or so of the library.
MrgX1 agonist: agonists of human MrgX1 receptor; 310,000 tested, 0.44% active; B-score at 10 µM; MrgX1-HEK293 cells, Fluo-4 calcium fluorescence, agonist mode; hits give high values; AID 588627;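 active = calcium response B-score plate-corrected fluorescence ratio at least 3 library SD, with starting fluorescence B-score inside 5 SD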
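Material: MrgX1-expressing HEK293 cells / Dosing: compound as first of three additions / Incubation: overnight seeding, then 1 h dark dye loading / Signal: Fluo-4 NW calcium fluorescence / Evaluation: B-scored fluorescence response ratio / Benchmarks: positive and negative control wells on each plate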
Kir21 inh: Kir2.1 (mouse) channel inhibition. P35561. HEK293-Kir2.1, FluxOR thallium flux fluorescence; hits give low values. B-score at 10 µM. 310,000 tested, 0.85% active;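 active = fluorescence ratio B-score at or below minus 3 SD of library scores, with starting-brightness B-score within 2 SD, cut at about -4.2 in these data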;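 note: channel flux triggered by added potassium and thallium sulfate stimulus; B-score of peak minus minimum fluorescence over baseline after thallium stimulus; more negative B-score means stronger Kir2.1 block with less thallium influx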
Target sequence (P35561 whole entry, looked up): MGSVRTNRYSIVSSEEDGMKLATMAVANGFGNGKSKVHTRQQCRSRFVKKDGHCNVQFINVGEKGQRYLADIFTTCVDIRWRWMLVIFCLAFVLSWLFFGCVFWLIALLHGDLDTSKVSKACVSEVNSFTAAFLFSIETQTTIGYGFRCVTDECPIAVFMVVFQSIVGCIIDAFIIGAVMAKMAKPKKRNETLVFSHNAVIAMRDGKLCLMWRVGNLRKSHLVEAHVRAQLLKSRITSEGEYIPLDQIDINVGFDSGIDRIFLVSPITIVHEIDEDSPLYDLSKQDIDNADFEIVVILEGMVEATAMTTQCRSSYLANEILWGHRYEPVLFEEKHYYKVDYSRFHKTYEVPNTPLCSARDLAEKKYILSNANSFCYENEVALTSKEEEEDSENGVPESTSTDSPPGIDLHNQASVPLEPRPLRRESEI
MrgX1 antag: human MrgX1 receptor antagonism, primary screen; Q96LB2; MRGX1-HEK293 calcium flux, Fluo-4, BAM8-22 antagonism; hits give low values; B-score at 10 µM; 310,000 tested, 1.3% active;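 active = calcium-response B-score plate-corrected more than 3 library SD below zero, starting fluorescence within 5 deviations, no agonist response on first addition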;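 note: peak minus trough fluorescence over baseline after final BAM8-22 challenge near maximal dose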
RGS4 act: potentiators or activators of RGS4. B-score at 10 µM. HEK293 M3R/inducible RGS4, carbachol calcium flux Fluo4; hits give low values. 310,000 tested, 0.92% active;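 active = B-score of the integrated calcium signal more than 4 SD below the library mean, with starting fluorescence not abnormally high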;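 note: negative B-score means reduced calcium response which marks RGS4 activation or potentiation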
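Also added: carbachol at ECmax as muscarinic agonist stimulus; Assay system: HEK293 cells with stable M3R and inducible RGS4; Timing: overnight RGS4 induction, 30 min dye load 37 °C, 20 min compound RT; Measured by: Fluo4-AM (2 µM) calcium-flux fluorescence, kinetic read.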
MrgX1 PAM: human MrgX1 positive allosteric modulation, primary screen; MrgX1-HEK293, Fluo-4 calcium flux, FDSS; hits give high values; B-score at 10 µM; 310,000 tested, 0.63% active;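 active = plate-corrected calcium response at least 3 library SD above typical, normal starting fluorescence, not activating the receptor alone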;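 note: compound read alongside a low EC10 to EC30 dose of BAM8-22 agonist; peak minus trough fluorescence over baseline measured at the second addition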
RGS4 block: inhibitors of human RGS4. B-score at 10 µM. HEK293 M3R/RGS4 inducible, Fluo-4 calcium flux; hits give high values; triggered by carbachol at its EC20. P49798. AID 463165. 310,000 tested, 0.45% active;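 active = B-score, a plate-corrected calcium signal, over three deviations above library mean, with baseline fluorescence within five deviations of library mean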;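 note: RGS4 expression induced by doxycycline in cells with stable M3 receptor; B-score is computed from the integrated fluorescence ratio over baseline after carbachol; higher B-score means a larger calcium signal and so more RGS4 inhibition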
Target sequence (P49798 whole entry, looked up): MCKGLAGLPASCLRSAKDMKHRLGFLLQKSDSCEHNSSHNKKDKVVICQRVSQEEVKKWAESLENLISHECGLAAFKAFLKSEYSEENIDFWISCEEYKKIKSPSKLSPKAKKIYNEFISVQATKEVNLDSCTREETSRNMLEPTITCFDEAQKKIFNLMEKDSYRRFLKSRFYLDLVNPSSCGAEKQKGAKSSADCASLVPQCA
Active calls of the source: *; i = inactive.

SMILES | MrgX1 agonist | Kir21 inh | MrgX1 antag | RGS4 act | MrgX1 PAM | RGS4 block
CC1=NN(c2ccccc2)C(=O)/C1=C/c1c(O)[nH]c(=O)[nH]c1=O | i | -0.44 | i | i | i | i
Cc1ccc(NP(=O)(Oc2ccccc2F)Oc2ccccc2F)cc1 | i | -0.83 | -6.7* | i | i | i
O=C(O)Cn1cc(/C=C2\C(=O)NC(=O)N(Cc3ccco3)C2=O)c2ccccc21 | i | 2.7 | i | i | i | i
O=[N+]([O-])c1ccc(C[n+]2c(-c3ccccc3)cc(-c3ccccc3)cc2-c2ccccc2)cc1 | i | -0.62 | i | i | i | i
O=[N+]([O-])c1ccc(N2CCCNCC2)c2ncccc12 | i | -2.2 | i | -8.1* | i | i
CN[C@H]1C[C@H]2O[C@@](C)([C@H]1OC)n1c3ccccc3c3c4c(c5c6ccccc6n2c5c31)C(=O)NC4 | i | -0.51 | i | i | 10* | 4.9*
COc1cc(C(=O)NC(=S)N2C[C@H]3C[C@H](C2)c2cccc(=O)n2C3)cc(OC)c1OC | i | 1.4 | i | i | i | i
Nc1ccc2nonc2c1[N+](=O)[O-] | i | -7.6 | i | i | i | i
Nc1ccc2ccc3cccc[n+]3c2c1 | i | -23 | i | -7.6* | i | i
CCC(C)NC(=O)c1c(N)n(CC2CCCO2)c2nc3ccccc3nc12 (stereo not given) | i | 0.94 | i | i | i | i
Cc1ccccc1-c1nc2ccccc2c(=O)n1C | i | 0.75 | i | i | i | i
COc1ccc(CNCCc2cccc(F)c2)c2ccccc12 | i | -18* | i | i | i | i
CC1=Nc2ccccc2/C1=C/c1c(O)n(C)c(=O)[nH]c1=O | i | -0.62 | i | i | 8.1* | i
OCCN1C2CCC1CC(O)(c1ccc(F)cc1)C2 (stereo not given) | i | -0.64 | i | i | i | i
CC(=O)N1N=C2C3CCN(CC3)C2C1c1ccccc1 (stereo not given) | i | -0.17 | i | i | i | i
Cc1cccc(N2C(=O)NC(=O)/C(=C\c3ccc4c(c3)CCCN4Cc3ccccc3)C2=O)c1 | i | -0.77 | i | i | 12* | i
CCCCN1C(=O)/C(=C\c2ccco2)C(=O)N(CCc2ccccc2)C1=O | i | 1.4 | i | i | i | i
CC[N+]12CCC(CC1)C(C(O)(c1ccccc1)c1ccccc1)C2 (stereo not given) | i | -1.6 | i | -8* | i | i
COC(=O)C1=C(N)Oc2c(c(=O)oc3ccccc23)[C@]12C(=O)N(C)c1ccccc12 | i | 0.27 | i | i | 8.6* | i
c1ccc(-c2cc(-c3ccccc3)[n+](-c3ccccc3)c(-c3ccccc3)c2)cc1 | i | -6.4* | i | -7.8* | 15* | i
Cc1cccc(-n2c(/C=C/c3ccc([N+](=O)[O-])o3)nc3ccccc3c2=O)c1 | i | 0.26 | i | i | i | i
CC(NCc1ccc(Cl)cc1Cl)C(O)c1ccccc1 (stereo not given) | i | -10* | i | i | i | i
COc1ccc(CN2CCCC(C(=O)c3ccc(Cl)cc3)C2)c(OC)c1 (stereo not given) | i | -5.2* | i | i | i | i
O=c1[nH]c(=O)n(-c2ccccc2F)c(O)c1/C=C1\C=Nc2ccccc21 | 47* | 0.63 | i | i | i | 11*
NC(Cc1ccccc1)Cc1ccccc1 | i | 0.82 | i | i | i | i
SMILES | MrgX1 agonist | Kir21 inh | MrgX1 antag | RGS4 act | MrgX1 PAM | RGS4 block
CCCCc1ccc(NC2=NCCCS2)cc1 | i | -4.9* | i | i | i | i
CC(NCc1ccc(Cl)cc1)C(O)c1ccccc1 (stereo not given) | i | -9* | i | i | i | i
C[n+]1c(-c2ccccc2)cc(-c2ccc(Cl)cc2)cc1-c1ccccc1 | i | -3.2 | i | i | i | i
CCOc1ccc(-c2c(C)n(-c3ccc(OCC)cc3)c3[n+]2CCCCC3)cc1 | i | -10* | i | i | i | i
Cc1c(Br)c(=O)oc2cc(OCC(=O)N3C[C@H]4C[C@@H](C3)c3cccc(=O)n3C4)ccc12 | i | -0.88 | i | -7.5* | i | i
CCC1C(c2ccccc2)NC(c2ccccc2)CC1(O)c1ccc(F)cc1 (stereo not given) | i | -4.5* | i | i | i | i
C=CCn1c(C)c(C=C2C(=O)NC(=O)NC2=O)c2ccccc21 | 39* | -0.62 | i | i | i | i
O=c1cccc2n1CC1CC2CN(Cc2c(Cl)cccc2Cl)C1 (stereo not given) | i | -3.5 | i | i | i | i
Cn1c(O)c(/C=C/C=Nc2ccccc2)c(=O)n(C)c1=S | i | -2.2 | -8.5* | i | i | i
CCn1cc(/C=c2/sc3n(c2=O)C2c4ccccc4OC(C)(N=3)C2C(=O)OC)c(C)n1 (stereo not given) | i | -0.1 | i | i | i | i
O=C(c1ccc(Cl)cc1)C1CCCN(Cc2ccc3ncccc3c2)C1 (stereo not given) | i | -0.38 | i | -7.3* | i | i
CCCCNC(=S)N1CCn2cccc2C1c1cccnc1 (stereo not given) | i | -2.2 | i | i | i | i
CC(C)[N+]12CCC(CC1)C(C(O)(c1ccccc1)c1ccccc1)C2 (stereo not given) | i | 1.1 | i | -8.4* | i | i
CC(C)C/C(=N/O)c1c[nH]c2ccccc12 | i | -0.8 | i | i | i | i
CN(C)C(=O)Oc1cccc(NC(=O)c2ccccc2C(F)(F)F)c1 | i | -0.67 | i | i | i | i
O=S(=O)(c1ccc(Cl)cc1Cl)N1CCCC1c1cccnc1 (stereo not given) | i | -2.8 | i | i | i | i
CCOc1c(Cl)cc(CNC(C)C(O)c2ccccc2)cc1OC (stereo not given) | i | 0.05 | i | i | i | i
Fc1ccc(CNCCc2ccc3c(c2)OCO3)cc1 | i | 1.3 | i | i | i | i
CCCCn1c(O)c(/C=N/NC(=O)c2ccncc2)c(=O)[nH]c1=O | i | 1.5 | i | i | i | i
CC(=O)Nc1cccc([As](=O)(c2cccc(NC(C)=O)c2)c2cccc(NC(C)=O)c2)c1 | i | 1.7 | i | i | i | i

Screening results from PubChem.
